Publication PMC3330681 (Scientific Reports, 2012)

What was measured:
Format in all cases: cell-based
GPR35 [1] = molecular target: T1, GPR35 (Homo sapiens, UniProt Q9HC97); assay: Tango β-arrestin translocation gene reporter assay in U2OS-GPR35-bla cells; details: for Efficacy Tango (maximal response): normalized to maximal response of zaprinast within the same plate
GPR35 [2] = molecular target: T1, GPR35; assay: Dynamic mass redistribution; details: for DMR signal in DMR agonism profiling (in words): doses up to 1 mM
GPR35 [3] = molecular target: T1, GPR35; assay: Receptor internalization assay; details: HT-29, 1 hr; 50 μM gentisate, 2 mM L-DOPA, 50 μM DHICA, 500 μM DOPAC, 5 μM reverse T3, 200 μM T4, 50 μM 3-nitrotyrosine
Outline: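 HT-29 cells (McCoy's 5a, 10% FBS, 37°C/5% CO2) were seeded on chamber slides at 10,000 cells/well for 24 hrs, then given a test compound at a fixed dose or DMSO vehicle for 1 hr at 37°C. Cells were fixed in 4% formaldehyde, permeabilized, and stained with intracellular-domain anti-GPR35 (1:500, 24 hrs) and an Alexa Fluor 594 secondary. Confocal imaging followed.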

GPR35 [4] = molecular target: T1, GPR35; assay: DMR antagonist assay: SPB05142 blocking the agonist-induced DMR in HT-29 cells; details: for DMR of the agonist in the presence of 64 μM SPB05142: HT-29 cells
Outline: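 HT-29 cells in McCoy's 5a with 10% FBS were grown overnight to confluence on resonant waveguide biosensor plates, washed into HBSS and equilibrated 1 hr at 26°C. GPR35 antagonist pretreatment lasted 1 hr, then baseline, then agonist at a fixed dose. DMR was recorded for about 1 hr and background-corrected.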

[5] = U2OS-GPR35-bla cells, β-arrestin translocation
[6] = DMR agonism, HT-29 cells, maximal DMR amplitude within 1 hr

T1 sequence (Q9HC97 whole entry): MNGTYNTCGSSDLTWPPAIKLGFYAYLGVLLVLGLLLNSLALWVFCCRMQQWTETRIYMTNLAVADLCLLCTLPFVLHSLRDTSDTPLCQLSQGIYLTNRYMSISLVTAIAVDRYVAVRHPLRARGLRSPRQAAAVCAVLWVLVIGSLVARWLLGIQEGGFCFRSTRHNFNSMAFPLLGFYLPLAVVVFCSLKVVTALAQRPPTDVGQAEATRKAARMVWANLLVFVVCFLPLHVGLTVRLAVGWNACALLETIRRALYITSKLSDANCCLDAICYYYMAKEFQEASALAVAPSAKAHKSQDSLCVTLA

C[C@](N)(Cc1ccc(O)c(O)c1)C(=O)O [α-methyl-L-DOPA, reference compound]
EC50 Tango (GPR35 [1]; [5]): Inactive | EC50 DMR (GPR35 [2]; [6]): Inactive

N[C@@H](Cc1ccc(Oc2cc(I)c(O)c(I)c2)c(I)c1)C(=O)O [Reverse T3, 3,3′,5′-triiodothyronine]
GPR35 internalization (GPR35 [3]): obvious internalization | EC50 (GPR35 [1]): 108 ± 9 µM | Activity in Tango β-arrestin translocation assay (in words) (GPR35 [1]; U2OS-GPR35-bla cells): full agonist | Efficacy Tango (maximal response) (GPR35 [1]; U2OS-GPR35-bla cells): 108 % Zaprinast | EC50 (GPR35 [2]): 5.89 ± 0.39 µM | Efficacy DMR (maximal response) (GPR35 [2]; HT-29 cells): 276±12 pm | DMR signal in DMR agonism profiling (in words) (GPR35 [2]; HT-29 cells): clear dose-dependent DMR

N[C@@H](Cc1ccccc1)C(=O)O [L-Phenylalanine, L-phenylalanine]
EC50 Tango (GPR35 [1]; [5]): Inactive | EC50 DMR (GPR35 [2]; [6]): Inactive

O=C(/C=C/c1ccc(O)c(O)c1)O[C@H](Cc1ccc(O)c(O)c1)C(=O)O [Rosmarinate, rosmarinate]
EC50 (GPR35 [1]): 169 ± 17 µM | Efficacy Tango (maximal response) (GPR35 [1]; U2OS-GPR35-bla cells): 63 % Zaprinast | EC50 (GPR35 [2]): 29.4 ± 2.7 µM | Efficacy DMR (maximal response) (GPR35 [2]; HT-29 cells): 320±11 pm | DMR signal in DMR agonism profiling (in words) (GPR35 [2]; HT-29 cells): active

O=C(O)CCc1ccc(O)c(O)c1 [Dihydrocaffeic acid, 3-(3,4-dihydroxyphenyl)propionic acid]
DMR of the agonist in the presence of 64 μM SPB05142 (GPR35 [4]): residual DMR signal | EC50 (GPR35 [1]): 186 ± 21 µM | Efficacy Tango (maximal response) (GPR35 [1]; U2OS-GPR35-bla cells): 46 % Zaprinast | EC50 (GPR35 [2]): 342 ± 41 µM | Efficacy DMR (maximal response) (GPR35 [2]; HT-29 cells): 293±12 pm | DMR signal in DMR agonism profiling (in words) (GPR35 [2]; HT-29 cells): active

N[C@@H](Cc1ccc(O)c(O)c1)C(=O)O [L-DOPA, 3,4-dihydroxy-L-phenylalanine, reference compound]
GPR35 internalization (GPR35 [3]): obvious internalization | EC50 Tango (GPR35 [1]; [5]): Inactive | EC50 (GPR35 [2]): > 500 µM | Efficacy DMR (maximal response) (GPR35 [2]; HT-29 cells): Off-target | DMR signal in DMR agonism profiling (in words) (GPR35 [2]; HT-29 cells): did not reach a saturated level up to 1 mM

NC(Cc1ccc(O)cc1)C(=O)O (racemic) [DL-Tyrosine, DL-tyrosine]
EC50 Tango (GPR35 [1]; [5]): Inactive | EC50 DMR (GPR35 [2]; [6]): Inactive

CCCOc1ccccc1-c1nc2nn[nH]c2c(=O)[nH]1 [Zaprinast, reference compound]
Efficacy Tango (maximal response) (GPR35 [1]; U2OS-GPR35-bla cells): 100 % Zaprinast | Efficacy DMR (maximal response) (GPR35 [2]; HT-29 cells): 250±17 pm

O=C(O)c1cc(=O)c2ccccc2[nH]1 [Kynurenic acid, reference compound]
EC50 (GPR35 [1]): > 500 µM | Efficacy Tango (maximal response) (GPR35 [1]; U2OS-GPR35-bla cells): >60 % Zaprinast | Efficacy DMR (maximal response) (GPR35 [2]; HT-29 cells): 203±13 pm

O=C(O)Cc1ccc(O)cc1 [4-Hydroxyphenylacetate, 4-hydroxyphenylacetate]
EC50 Tango (GPR35 [1]; [5]): Inactive | EC50 DMR (GPR35 [2]; [6]): Inactive

O=C([O-])c1cc(=O)c2c(OCC(O)COc3cccc4oc(C(=O)[O-])cc(=O)c34)cccc2o1.[Na+].[Na+] [Cromolyn disodium, reference compound]
Efficacy Tango (maximal response) (GPR35 [1]; U2OS-GPR35-bla cells): 97 % Zaprinast | EC50 (GPR35 [1]; read-out: EC50 Tango, U2OS-GPR35-bla cells, β-arrestin translocation): 9.67 ± 0.71 µM | Efficacy DMR (maximal response) (GPR35 [2]; HT-29 cells): 252±16 pm | EC50 (GPR35 [2]; read-out: EC50 DMR, DMR agonism, HT-29 cells, maximal DMR amplitude within 1 hr): 0.52 ± 0.04 µM

COc1cc(CCN)ccc1O [3-Methoxytyramine, 3-methoxytyramine]
EC50 Tango (GPR35 [1]; [5]): Inactive | EC50 DMR (GPR35 [2]; [6]): Inactive

NC(Cc1ccccc1)C(=O)O (racemic) [DL-Phenylalanine, DL-phenylalanine]
EC50 Tango (GPR35 [1]; [5]): Inactive | EC50 DMR (GPR35 [2]; [6]): Inactive

O=C(O)c1cccnc1Nc1cccc(C(F)(F)F)c1 [Niflumic acid, reference compound]
Efficacy Tango (maximal response) (GPR35 [1]; U2OS-GPR35-bla cells): 39 % Zaprinast | Efficacy DMR (maximal response) (GPR35 [2]; HT-29 cells): 223±11 pm

COC(=O)c1cnn(-c2ccc(F)cc2F)c1C=NNC(=S)NC(C)(C)C [SPB05142, methyl-5-[(tert-butylcarbamothioylhydrazinylidene)-methyl]-1-(2,4-difluorophenyl)-pyrazole-4-carboxylate, reference compound]
Inhibition by SPB05142 of the DMR of DOPA (GPR35 [4]; HT-29, agonist at EC50 to EC80): partially inhibited | Inhibition by SPB05142 of the DMR arising from all other eleven agonists (GPR35 [4]; HT-29, each agonist at EC50 to EC80): dose-dependently inhibited | IC50 Antagonist (SPB05142 to block the DMR of the agonist) (GPR35 [4]; against homogentisate, HT-29): No inhibition | Activity in Tango β-arrestin translocation assay (in words) (GPR35 [1]; U2OS-GPR35-bla cells): inactive | DMR signal in DMR agonism profiling (in words) (GPR35 [2]; HT-29 cells): little or no DMR signal

N[C@@H](Cc1ccc(O)cc1)C(=O)O [L-Tyrosine, L-tyrosine]
EC50 Tango (GPR35 [1]; [5]): Inactive | EC50 DMR (GPR35 [2]; [6]): Inactive

N[C@@H](Cc1ccc(O)c([N+](=O)[O-])c1)C(=O)O [3-Nitro-L-tyrosine, 3-nitro-L-tyrosine]
EC50 (GPR35 [1]): > 500 µM | Activity in Tango β-arrestin translocation assay (in words) (GPR35 [1]; U2OS-GPR35-bla cells): able to result in β-arrestin translocation | Efficacy Tango (maximal response) (GPR35 [1]; U2OS-GPR35-bla cells): >20 % Zaprinast | EC50 (GPR35 [2]): 142 ± 27 µM | Efficacy DMR (maximal response) (GPR35 [2]; HT-29 cells): 330±13 pm | DMR signal in DMR agonism profiling (in words) (GPR35 [2]; HT-29 cells): robust DMR signal

O=C(O)c1cc2cc(O)c(O)cc2[nH]1 [DHICA, 5,6-dihydroxyindole-2-carboxylic acid]
GPR35 internalization (GPR35 [3]): obvious internalization | EC50 (GPR35 [1]): 22.9 ± 1.6 µM | Activity in Tango β-arrestin translocation assay (in words) (GPR35 [1]; U2OS-GPR35-bla cells): robust FRET signal | Efficacy Tango (maximal response) (GPR35 [1]; U2OS-GPR35-bla cells): 75 % Zaprinast | EC50 (GPR35 [2]): 24.2 ± 2.7 µM | Efficacy DMR (maximal response) (GPR35 [2]; HT-29 cells): 310±11 pm | DMR signal in DMR agonism profiling (in words) (GPR35 [2]; HT-29 cells): clear dose-dependent and saturable DMR

CCOC(=O)Cc1ccc(O)c(OC)c1 [Ethyl homovanillate, ethyl homovanillate]
EC50 DMR (GPR35 [2]; [6]): Inactive

COc1cc(CC(=O)O)ccc1O [Homovanillic acid, homovanillic acid]
EC50 Tango (GPR35 [1]; [5]): Inactive | EC50 DMR (GPR35 [2]; [6]): Inactive

O=C(O)Cc1ccc(O)c(O)c1 [DOPAC, 3,4-Dihydroxyphenylacetic acid]
DMR of the agonist in the presence of 64 μM SPB05142 (GPR35 [4]): residual DMR signal | GPR35 internalization (GPR35 [3]): obvious internalization | EC50 (GPR35 [1]): 106 ± 7 µM | Efficacy Tango (maximal response) (GPR35 [1]; U2OS-GPR35-bla cells): 44 % Zaprinast | EC50 (GPR35 [2]): > 500 µM | Efficacy DMR (maximal response) (GPR35 [2]; HT-29 cells): >200 pm | DMR signal in DMR agonism profiling (in words) (GPR35 [2]; HT-29 cells): active

OCC(O)c1ccc(O)c(O)c1 (stereo not drawn) [DHPG, 3,4-dihydroxyphenylglycol]
DMR of the agonist in the presence of 64 μM SPB05142 (GPR35 [4]): residual DMR signal | EC50 (GPR35 [1]): 563 ± 67 µM | Efficacy Tango (maximal response) (GPR35 [1]; U2OS-GPR35-bla cells): 18 % Zaprinast | EC50 (GPR35 [2]): 239 ± 37 µM | Efficacy DMR (maximal response) (GPR35 [2]; HT-29 cells): 310±12 pm | DMR signal in DMR agonism profiling (in words) (GPR35 [2]; HT-29 cells): active

N[C@@H](Cc1cc(I)c(O)c(I)c1)C(=O)O [3,5-Diiodo-L-tyrosine, 3,5-diiodo-L-tyrosine]
EC50 Tango (GPR35 [1]; [5]): Inactive | EC50 (GPR35 [2]): 304 ± 45 µM | Efficacy DMR (maximal response) (GPR35 [2]; HT-29 cells): 254±19 pm | DMR signal in DMR agonism profiling (in words) (GPR35 [2]; HT-29 cells): clear dose-dependent DMR

N[C@@H](Cc1ccc(O)c(I)c1)C(=O)O [3-Iodo-L-tyrosine, 3-iodo-L-tyrosine]
EC50 Tango (GPR35 [1]; [5]): Inactive | EC50 (GPR35 [2]): > 500 µM | Efficacy DMR (maximal response) (GPR35 [2]; HT-29 cells): >50 pm | DMR signal at 1 mM (in words) (GPR35 [2]; HT-29 cells, 1 mM): small but detectable DMR

N[C@@H](Cc1cc(I)c(Oc2cc(I)c(O)c(I)c2)c(I)c1)C(=O)O [L-Thyroxine (T4), L-thyroxine, reference compound]
EC50 (GPR35 [1]): > 500 µM | Efficacy Tango (maximal response) (GPR35 [1]; U2OS-GPR35-bla cells): >20 % Zaprinast | EC50 (GPR35 [2]): > 500 µM | Efficacy DMR (maximal response) (GPR35 [2]; HT-29 cells): >100 pm

O=C([O-])/C=C/C(=O)[O-].[Na+].[Na+] [Sodium fumarate, sodium fumarate]
EC50 Tango (GPR35 [1]; [5]): Inactive | EC50 DMR (GPR35 [2]; [6]): Inactive
